The text below walks through data of the array DNA melting data of Ke et al. (doi:10.1101/2024.01.08.574731).

Data set [1] can be described thus: folding enthalpy; higher = less favourable; fluorescence melt of hairpins on a sequencing array, two-state fit. To be noted: sodium 0.088 M. The method, boiled down:
(§1)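 Library hairpins on a sequenced MiSeq flow cell carried annealed Cy3 and quencher oligos, and their Cy3 fluorescence was imaged in 50 mM Na-HEPES pH 8.0 with 25 mM NaCl, in 2.5 °C steps up to 60 °C. Signals were normalised to Cy3 before quenching and to control constructs. Melting temperature and folding enthalpy were obtained from bootstrapped two-state fits, combined by inverse-variance weighting across four replicates, and the fitted temperatures were then raised by 9.35 °C to match UV melts.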

Data set [2] is described as follows: melting temperature; fluorescence melt of hairpins on a sequencing array, two-state fit, raised by 9.35 °C to match UV melts. The conditions noted are these: sodium 0.088 M. The method, boiled down:
as §1

With GTCACGGGAAACCGCGAC (((.(((....))).))), the folding enthalpy in data set [1] was -30.4 kcal/mol. The Tm in data set [2] is 50.8 °C.
For GCCTGGGGAAACCCAGAC (.(((((....))))).) the same measures were -14.1 kcal/mol and 44.5 °C.
On to GGGACTGGAAACAGTCCC (((((((....))))))), for which the folding enthalpy in data set [1] was -37.8 kcal/mol. Further, the Tm in data set [2] is 69 °C.
Regarding GTGTCGGGAAACCGGCAC (((.(((....))).))), the folding enthalpy in data set [1] was -45.1 kcal/mol. Also, in data set [2], the Tm is 60.8 °C.
In the same order, the values of GTATCCGAAAGGATAC ((((((....)))))) are -35.1 kcal/mol and 65.8 °C.
In the same order, the values of GTATTAGGAAACTGATAC ((((.((....)).)))) are -21.3 kcal/mol and 34.3 °C.
In the same order, the values of GGCACAGAAATGTGCC ((((((....)))))) are -35.9 kcal/mol and 66.5 °C.
Take GATCATCTCGATGATC ((((((....)))))): the folding enthalpy in data set [1] was -50.6 kcal/mol. For the same sequence, the Tm in data set [2] worked out at 54.6 °C.
For the sequence GATCTTCGTTAAGATC ((((((....)))))), the folding enthalpy in data set [1] was -32.2 kcal/mol. Moreover, the Tm in data set [2] turned out to be 43 °C.
As for GGGATGGGAAACCATCTC (.(((((....))))).), the folding enthalpy in data set [1] is -24.5 kcal/mol. For the same sequence, in data set [2], the Tm was determined as 49.9 °C.
For the sequence GGGAATGGAAACGTTTCC ((.((.(....).)).)), in data set [1], the folding enthalpy was -15.3 kcal/mol. The Tm in data set [2] came to 34.3 °C.
For the sequence GATCTACGGTTAGATC ((((((....)))))), the folding enthalpy in data set [1] is -30.3 kcal/mol. The Tm in data set [2] turned out to be 37.8 °C.
In the same order, the values of GGTCTACGAAAGTACACC (((.(((....))).))) are -22 kcal/mol and 35.8 °C.
Consider GTGCACGAAAGTGCCCAC ((((((....)))..))), for which the folding enthalpy in data set [1] was -7.58 kcal/mol. Also, the Tm in data set [2] came out at 40.7 °C.
In the same order, the values of GCCGGCGAAAGCCTCGGC ((((((....)))..))) are -19.9 kcal/mol and 53.3 °C.
In the same order, the values of GCTGGACCGAAAGGTAGC (((..(((....)))))) are -18.5 kcal/mol and 39.5 °C.
In the same order, the values of GATCTCTCCTGAGATC ((((((....)))))) are -39.3 kcal/mol and 55 °C.
Consider GATTGGAAACAATC (((((....))))), for which the folding enthalpy in data set [1] was -23.6 kcal/mol. Besides, in data set [2], the Tm amounted to 40.5 °C.
In the same order, the values of GAACGCCCGAAAGGGTTC (((..(((....)))))) are -10.8 kcal/mol and 30.3 °C.
For GCAATCGGAAACGACTGC (((.(((....))).))) the same measures were -28.9 kcal/mol and 45.1 °C.
For GACCTACGAAAGTAGTC (((.(((....)))))) the same measures were -17.3 kcal/mol and 42.1 °C.
In the case of GGCCACGGAAACGCGGCC ((((.((....)).)))), the folding enthalpy in data set [1] is -40.4 kcal/mol. Moreover, in data set [2], the Tm came to 66.5 °C.
In the same order, the values of GTGTGCGGAAACGCATGC (..((((....))))..) are -15.9 kcal/mol and 49.6 °C.
For GGAGTGGGAAACCGCTCC ((((.((....)).)))) the same measures were -44.3 kcal/mol and 57.8 °C.
In the same order, the values of GATAGGGGAAACCCTACC (.(((((....))))).) are -16.8 kcal/mol and 31.1 °C.
Regarding GAGTACGAAAGTAGACTC ((((((....)))..))), the folding enthalpy in data set [1] was -16.8 kcal/mol. Besides, the Tm in data set [2] is 35.8 °C.
In the same order, the values of GTGGTAGAAATACCAC ((((((....)))))) are -36.1 kcal/mol and 53.6 °C.
For GCATTCTCGAAAGAGTGC (((..(((....)))))), in data set [1], the folding enthalpy was -24.3 kcal/mol. For the same sequence, the Tm in data set [2] amounted to 40.9 °C.
For the sequence GGGTGGGGAAACTCGCCC (((.(.(....).).))), the folding enthalpy in data set [1] is -30.9 kcal/mol. For the same sequence, the Tm in data set [2] was 47.6 °C.
For GGAGGTTCGAAAGAATCC (((..(((....)))))) the same measures were -14.4 kcal/mol and 28.9 °C.
In the same order, the values of GATCTTGAACAAGATC ((((((....)))))) are -34.8 kcal/mol and 49.2 °C.
For GCCTAGTCGAAAGACGGC (((..(((....)))))) the same measures were -21 kcal/mol and 51.6 °C.
For the sequence GCAGAGCGAAAGCTAGGC ((..(((....)))..)), in data set [1], the folding enthalpy was -16.4 kcal/mol. The Tm in data set [2] is 50.7 °C.
On to GCAAATGGAAACATCTGC (((.(((....))).))), for which the folding enthalpy in data set [1] was -20.3 kcal/mol. In addition, the Tm in data set [2] worked out at 33 °C.
For GTTCGGGGAAACCTGAGC (.((.((....)).)).) the same measures were -20.5 kcal/mol and 32.6 °C.
For the sequence GATCAGCTAGCTGATC ((((((....)))))), the folding enthalpy in data set [1] was -48 kcal/mol. Further, in data set [2], the Tm is 62.1 °C.
In the case of GGTCTCGAAAGAGAACC ((((((....))).))), the folding enthalpy in data set [1] was -19 kcal/mol. Further, the Tm in data set [2] was determined as 50 °C.
